Data set [1] concerns CC(C)=CCC/C(C)=C/CC/C(=C/COP(=O)(O)OP(=O)(O)O)C1CCCC1. The experiment in a line: Km for mammalian protein Farnesyltransferase expressed in baculovirus.
Data set [2] deals with CC(C)=CCC/C(C)=C/CC/C(C)=C/COP(=O)(O)OP(=O)(O)O.
Data set [3] deals with Protein farnesyltransferase (Homo sapiens) (UniProt P49354+P49356). The experiment in a line: Relative Vmax for Farnesyltransferase at 10 uM. Type of data set: protein-complex assay. The gist of the method:
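Baculovirus-expressed, purified recombinant mammalian FTase in a continuous fluorometric assay with dansyl-GCVLS-OH peptide cosubstrate, testing each FPP analogue as alternative prenyl donor. Relative Vmax is the Vmax with analogue at 10 μM divided by the Vmax with FPP at 10 μM under the same conditions. Analogue concentrations were checked by phosphate analysis.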

The term Km denotes the concentration of substrate that gives half-maximal velocity.

For the molecule “Protein farnesyltransferase (Homo sapiens) (from UniProt P49354+P49356)”, the figures for the Km in data set [1] and in data set [2] were 0.102 µM and 0.107 µM, respectively. In data set [3], `CCC/C(=C\COP(=O)(O)OP(=O)(O)O)CC/C=C(\C)CCC=C(C)C` had a Krel of 0.078. In data set [3], `CC(C)=CCC/C(C)=C/CC/C(=C/COP(=O)(O)OP(=O)(O)O)CC(C)C` displayed a Krel of 0. As for `CC(C)=CCC/C(C)=C/CC/C(=C/COP(=O)(O)OP(=O)(O)O)c1ccc(F)cc1`, the Krel in data set [3] was determined as 0.002. The molecule `CC(C)=CCC/C(C)=C/CC/C(=C/COP(=O)(O)OP(=O)(O)O)C1CCCC1` registered a Krel in data set [3] of 0.072. In data set [3], `C=C(C)/C(=C\COP(=O)(O)OP(=O)(O)O)CC/C=C(\C)CCC=C(C)C` came in with a Krel of 0.

As to `C=C/C(=C\COP(=O)(O)OP(=O)(O)O)CC/C=C(\C)CCC=C(C)C`, the Krel in data set [3] stood at 0.521.

As for `CC(C)=CCC/C(C)=C/CC/C(=C/COP(=O)(O)OP(=O)(O)O)C(C)C`, the Krel in data set [3] came to 0.013.

In data set [3], `CC(C)=CCC/C(C)=C/CC/C(=C/COP(=O)(O)OP(=O)(O)O)CC(C)(C)C` displayed a Krel of 0.042.

In data set [3], `C=CC/C(=C\COP(=O)(O)OP(=O)(O)O)CC/C=C(\C)CCC=C(C)C` gave a Krel of 0.053. `CCC(C)/C(=C\COP(=O)(O)OP(=O)(O)O)CC/C=C(\C)CCC=C(C)C` (configuration not stated) showed a Krel in data set [3] of 0.

Values taken from ChEMBL document CHEMBL1133135, “Grignard-mediated synthesis and preliminary biological evaluation of novel 3-substituted farnesyl diphosphate analogues” (Bioorg Med Chem Lett, 2000).
